The values below come from the array DNA melting data of Ke et al. (doi:10.1101/2024.01.08.574731).

Series [1] in a line: folding enthalpy; higher = less favourable; fluorescence melt of hairpins on a sequencing array, two-state fit. To be noted: sodium 0.088 M. The procedure, abridged:
(§1)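 Two-state fits, bootstrapped, provided melting temperature and folding enthalpy from Cy3 fluorescence normalised to pre-quench Cy3 and to control constructs. Library hairpins with annealed Cy3 and quencher oligos were imaged on a sequenced MiSeq flow cell in 50 mM Na-HEPES pH 8.0, 25 mM NaCl, at 2.5 °C intervals up to 60 °C. Four replicates were combined with inverse-variance weighting. A 9.35 °C upward shift was applied to fitted temperatures to match UV melts.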

Series [2] is described as follows: melting temperature; fluorescence melt of hairpins on a sequencing array, two-state fit, raised by 9.35 °C to match UV melts. To be noted: sodium 0.088 M. In short, it runs like this:
as §1

In the case of GGTCTCGAAAGAGTCACC ((((((....)))..))), the folding enthalpy in series [1] is -14.6 kcal/mol. Besides, the Tm in series [2] was determined as 31.3 °C.
For CGCGCTCGGAAACGAGCG (((..(((....)))))) the same measures were -7.49 kcal/mol and 67.6 °C.
For GTACTAGGAAACTGGTAC ((((.((....)).)))) the same measures were -31.4 kcal/mol and 42.2 °C.
Take GGCATACGAAAGTACGCC (((.(((....))).))): the folding enthalpy in series [1] was -32.1 kcal/mol. Further, the Tm in series [2] worked out at 51.8 °C.
As to GTGCGTGGAAACACGTGC (..((((....))))..), the folding enthalpy in series [1] was -18.4 kcal/mol. Besides, the Tm in series [2] was 51.5 °C.
For GAGGGCGGAAACGCCTTC ((.((((....)))).)) the same measures were -13.8 kcal/mol and 50.5 °C.
For GATAAACCGAAAGGTATC (((..(((....)))))) the same measures were -13.9 kcal/mol and 30 °C.
Turning to GCTAGGCGAAAGCGTCGC ((.(.((....)).).)), the folding enthalpy in series [1] was -14.3 kcal/mol. For the same sequence, in series [2], the Tm amounted to 40.3 °C.
On the same counts, the results for GCGATATGTCGC ((((....)))) are -26.4 kcal/mol and 55 °C.
On the same counts, the results for GTGATCGAAAGATTCAC ((((((....))).))) are -24.1 kcal/mol and 43.4 °C.
On the same counts, the results for GAATTCCGAAAGGATTTC (((.(((....))).))) are -29.7 kcal/mol and 40.7 °C.
As to GATAAAGGAAACTTTATC (((((((....))))))), the folding enthalpy in series [1] was -31.7 kcal/mol. In addition, the Tm in series [2] is 44.4 °C.
Turning to GCGTGCGAAAGCAATCGC ((((((....)))..))), the folding enthalpy in series [1] was -22.6 kcal/mol. In addition, in series [2], the Tm is 52.7 °C.
As to GATAGCGAAAGCTATATC ((((((....)))..))), in series [1], the folding enthalpy was -14.3 kcal/mol. Besides, the Tm in series [2] amounted to 46.6 °C.
On the same counts, the results for GCCTTCGCGAAAGCGGGC (((..(((....)))))) are -12.2 kcal/mol and 55.1 °C.
For GTTCCGGGAAACCGGAAC (((((((....))))))) the same measures were -30.1 kcal/mol and 68.7 °C.
On the same counts, the results for GATCAGCCATCTGATC ((((((....)))))) are -37.4 kcal/mol and 49.4 °C.
As for GATCGCACTGCGATC ((((((...)))))), in series [1], the folding enthalpy was -35 kcal/mol. The Tm in series [2] was 68.3 °C.
For GATCGTAGTGACGATC ((((((....)))))) the same measures were -33.7 kcal/mol and 56.6 °C.
For GTAGTCGGAAACGACCAC ((.((((....)))).)) the same measures were -14.5 kcal/mol and 37.4 °C.
Turning to GGCCATCCGAAAGGAGCC (((..(((....)))))), the folding enthalpy in series [1] was -20.1 kcal/mol. The Tm in series [2] is 42.8 °C.
On the same counts, the results for GATCCTGGTGAGGATC ((((((....)))))) are -42.1 kcal/mol and 52.5 °C.
On the same counts, the results for GAGAAGGGAAACCTTCCC (.(((((....))))).) are -15.9 kcal/mol and 34.6 °C.
On the same counts, the results for GGAGACGAAAGTCAGTCC ((((((....)))..))) are -13.6 kcal/mol and 31.6 °C.
As to GATCGCACAGGCGATC ((((((....)))))), the folding enthalpy in series [1] is -33 kcal/mol. Also, the Tm in series [2] was 68.1 °C.
For GAACACGAAAGTGATTTC ((((((....)))..))) the same measures were -12.3 kcal/mol and 26.9 °C.
For GCCGAGCGAAAGCCCAGC ((.(.((....)).).)) the same measures were -12.4 kcal/mol and 35.8 °C.
For GGGTTCCGAAAGGAGCCC (((.(((....))).))) the same measures were -39.8 kcal/mol and 67.1 °C.
Take GCGCGAGGAAACTTGCGC ((((.((....)).)))): the folding enthalpy in series [1] was -38.1 kcal/mol. The Tm in series [2] came out at 65.6 °C.
For GGTAATCGAAAGATCACC (((.(((....))).))) the same measures were -25.6 kcal/mol and 39.2 °C.
Regarding GTCCGTGGAAACGCGGAC (((((.(....).))))), the folding enthalpy in series [1] was -39.8 kcal/mol. In addition, in series [2], the Tm was found to be 62.2 °C.
For GAACCACGAAAGTGTTTC (((.(((....))).))) the same measures were -27.6 kcal/mol and 37.2 °C.
As to GGCGATGGAAACATCGTC (.(((((....))))).), in series [1], the folding enthalpy is -45.8 kcal/mol. The Tm in series [2] came out at 56.5 °C.
For GTTAAGCGAAAGCTGAAC (((.(((....))).))) the same measures were -23.2 kcal/mol and 48.2 °C.
On the same counts, the results for GTGGGTCCGAAAGGACAC (((..(((....)))))) are -19 kcal/mol and 63 °C.
As to GGAATCACGAAAGTGTCC (((..(((....)))))), the folding enthalpy in series [1] is -11.5 kcal/mol. For the same sequence, the Tm in series [2] came out at 30.5 °C.
For GATCTAGGCTTAGATC ((((((....)))))) the same measures were -38.4 kcal/mol and 46.6 °C.
